Activity calls are given as the source filed them. The calls are words filed in the database; no cut-off is given here.
Columns and labels:
Dipeptidyl peptidase 8 [1] = molecular target: T1, Dipeptidyl peptidase 8 (Homo sapiens, UniProt Q6V1X1); experiment: Inhibition of human DPP8
Target sequence in this assay (Q6V1X1 whole entry): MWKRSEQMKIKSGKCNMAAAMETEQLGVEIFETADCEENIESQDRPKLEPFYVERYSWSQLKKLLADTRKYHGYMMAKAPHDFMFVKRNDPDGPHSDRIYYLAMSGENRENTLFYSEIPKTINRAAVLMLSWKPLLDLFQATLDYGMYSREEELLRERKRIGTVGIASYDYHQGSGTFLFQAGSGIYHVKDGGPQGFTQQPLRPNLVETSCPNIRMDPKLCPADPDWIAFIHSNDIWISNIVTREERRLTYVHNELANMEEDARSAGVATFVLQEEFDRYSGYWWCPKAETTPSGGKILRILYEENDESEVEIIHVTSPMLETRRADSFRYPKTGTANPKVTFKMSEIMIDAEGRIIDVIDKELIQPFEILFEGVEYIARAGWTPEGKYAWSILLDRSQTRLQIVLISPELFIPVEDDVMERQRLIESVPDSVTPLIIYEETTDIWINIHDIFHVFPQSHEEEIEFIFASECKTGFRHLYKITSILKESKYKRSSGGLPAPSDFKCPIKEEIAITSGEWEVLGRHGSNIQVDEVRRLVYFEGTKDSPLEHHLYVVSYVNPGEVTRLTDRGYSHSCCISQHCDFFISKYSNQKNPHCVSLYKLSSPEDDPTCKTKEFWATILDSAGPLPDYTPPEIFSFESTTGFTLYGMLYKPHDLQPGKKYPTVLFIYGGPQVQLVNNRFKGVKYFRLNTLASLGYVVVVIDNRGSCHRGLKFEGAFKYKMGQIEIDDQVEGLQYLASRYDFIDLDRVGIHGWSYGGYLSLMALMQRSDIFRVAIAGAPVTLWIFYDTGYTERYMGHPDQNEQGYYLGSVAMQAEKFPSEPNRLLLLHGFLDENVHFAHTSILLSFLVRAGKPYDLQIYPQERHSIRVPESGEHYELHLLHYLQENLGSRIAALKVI

Dipeptidyl peptidase 2 = Dipeptidyl peptidase 2 (Homo sapiens, UniProt Q9UHL4); experiment: Inhibition of human DPP2
Prolyl endopeptidase FAP = molecular target: T2, Prolyl endopeptidase FAP (Homo sapiens, UniProt Q12884); experiment: Inhibition of human FAP
T2 sequence (Q12884 whole entry): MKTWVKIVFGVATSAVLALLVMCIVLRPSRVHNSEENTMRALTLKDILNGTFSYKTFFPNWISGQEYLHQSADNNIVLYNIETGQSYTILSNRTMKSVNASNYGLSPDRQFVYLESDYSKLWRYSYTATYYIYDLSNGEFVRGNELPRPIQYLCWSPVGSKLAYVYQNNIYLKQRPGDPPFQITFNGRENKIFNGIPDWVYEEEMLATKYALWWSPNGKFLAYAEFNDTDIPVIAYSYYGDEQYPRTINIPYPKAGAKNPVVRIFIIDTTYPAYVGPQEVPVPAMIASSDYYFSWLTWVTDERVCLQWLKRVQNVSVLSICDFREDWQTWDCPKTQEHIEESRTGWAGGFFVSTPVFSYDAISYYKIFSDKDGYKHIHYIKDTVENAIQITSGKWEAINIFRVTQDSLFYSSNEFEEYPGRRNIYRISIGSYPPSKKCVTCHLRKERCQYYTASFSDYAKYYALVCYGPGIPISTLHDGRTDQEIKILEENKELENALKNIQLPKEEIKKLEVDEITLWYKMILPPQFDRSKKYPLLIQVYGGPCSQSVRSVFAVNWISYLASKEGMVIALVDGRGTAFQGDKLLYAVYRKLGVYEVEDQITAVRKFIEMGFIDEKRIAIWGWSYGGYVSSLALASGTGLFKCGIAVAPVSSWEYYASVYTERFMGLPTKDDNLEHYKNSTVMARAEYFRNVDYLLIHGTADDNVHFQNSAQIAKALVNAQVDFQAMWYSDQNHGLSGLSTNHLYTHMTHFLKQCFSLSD

[2] = Plasma clearance in rat at 5 mg/kg, iv or 10 mg/kg, po; format: ADME, organism-based
Procedure, shortened: (§1)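 Rat pharmacokinetics after dosing at 5 mg/kg iv and 10 mg/kg po. Parameters derived: plasma clearance, oral Cmax, oral half-life, dose-normalised oral AUC and oral bioavailability (F).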

[3] = Cmax in rat at 10 mg/kg, po; format: ADME, organism-based; parameters: dose 10 mg/kg, route oral; conditions: in vivo; procedure, shortened: as §1
[4] = Half life in rat at 10 mg/kg, po; format: ADME, organism-based; parameters: dose 10 mg/kg, route oral; conditions: in vivo; procedure, shortened: as §1
[5] = (§2) Oral bioavailability in rat at 10 mg/kg, po; format: ADME, organism-based; conditions: in vivo; procedure, shortened: as §1
[6] = Plasma clearance in rat at 5 mg/kg, iv or 25 mg/kg, po; format: ADME, organism-based
Procedure, shortened: (§3)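 Rat pharmacokinetics after dosing at 5 mg/kg iv and 25 mg/kg po. Parameters derived: plasma clearance, oral Cmax, oral half-life, dose-normalised oral AUC and oral bioavailability (F).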

[7] = Cmax in rat at 25 mg/kg, po; format: ADME, organism-based; parameters: dose 25 mg/kg, route oral; conditions: in vivo; procedure, shortened: as §3
[8] = Half life in rat at 25 mg/kg, po; format: ADME, organism-based; parameters: dose 25 mg/kg, route oral; conditions: in vivo; procedure, shortened: as §3
[9] = Oral bioavailability in rat at 25 mg/kg, po; format: ADME, organism-based; conditions: in vivo; procedure, shortened: as §3
Rattus norvegicus [10] = experiment: as §2; format: ADME, organism-based; conditions: in vivo; procedure, shortened: as §1
hERG (KCNH2) = hERG (KCNH2) (Homo sapiens, UniProt Q12809); experiment: Inhibition of human ERG at 10 uM
Chain of hERG (KCNH2) (Q12809 whole entry): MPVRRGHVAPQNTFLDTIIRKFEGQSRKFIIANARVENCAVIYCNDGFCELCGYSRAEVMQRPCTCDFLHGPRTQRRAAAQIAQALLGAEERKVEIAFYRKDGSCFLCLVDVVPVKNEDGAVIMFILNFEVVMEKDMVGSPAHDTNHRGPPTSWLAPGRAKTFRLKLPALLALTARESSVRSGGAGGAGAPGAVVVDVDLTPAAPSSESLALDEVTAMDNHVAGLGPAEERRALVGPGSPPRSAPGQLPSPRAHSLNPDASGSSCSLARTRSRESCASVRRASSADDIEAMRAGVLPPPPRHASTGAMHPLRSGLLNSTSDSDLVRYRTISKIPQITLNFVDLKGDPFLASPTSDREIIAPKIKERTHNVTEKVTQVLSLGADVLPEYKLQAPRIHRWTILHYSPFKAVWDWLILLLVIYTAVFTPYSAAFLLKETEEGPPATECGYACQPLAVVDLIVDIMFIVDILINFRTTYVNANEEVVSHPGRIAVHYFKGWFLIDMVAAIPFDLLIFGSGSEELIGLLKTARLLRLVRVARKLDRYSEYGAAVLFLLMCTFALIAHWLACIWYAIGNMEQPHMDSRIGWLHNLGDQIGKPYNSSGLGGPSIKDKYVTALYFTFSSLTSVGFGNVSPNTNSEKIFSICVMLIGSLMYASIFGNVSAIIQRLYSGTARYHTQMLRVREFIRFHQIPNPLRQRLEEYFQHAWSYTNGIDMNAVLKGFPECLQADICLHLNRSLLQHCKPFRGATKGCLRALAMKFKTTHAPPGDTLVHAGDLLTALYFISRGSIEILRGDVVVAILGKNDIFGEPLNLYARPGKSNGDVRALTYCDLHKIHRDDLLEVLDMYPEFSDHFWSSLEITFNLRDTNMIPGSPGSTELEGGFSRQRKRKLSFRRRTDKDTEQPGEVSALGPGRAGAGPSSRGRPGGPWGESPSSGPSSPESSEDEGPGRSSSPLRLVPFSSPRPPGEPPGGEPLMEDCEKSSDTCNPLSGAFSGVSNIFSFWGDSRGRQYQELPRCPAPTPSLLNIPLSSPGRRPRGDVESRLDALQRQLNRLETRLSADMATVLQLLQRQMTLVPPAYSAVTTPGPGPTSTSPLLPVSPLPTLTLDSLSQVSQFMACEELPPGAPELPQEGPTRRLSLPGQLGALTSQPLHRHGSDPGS
Procedure, shortened: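 hERG binding; percent inhibition at a test concentration of 10 µM.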

Rattus norvegicus [11] = experiment: Inhibition of DPP4 in Wistar rat plasma at 10 mg/kg, po after 24 hrs; format: functional, organism-based; parameters: dose 10 mg/kg
Procedure, shortened: (§4)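 Adult male Wistar rats (n = 4–6/group) given a single oral gavage of 10 mg/kg in 0.5% methyl cellulose. Tail-vein blood (25–50 µl) taken at timed points and plasma kept frozen. Plasma (10 µl) mixed with 150 µM Gly-Pro-AMC in 25 mM Tris-HCl pH 7.4, 140 mM NaCl, 10 mM KCl, 0.1% BSA. Fluorescence read at ex 390/em 460 nm. Activity in U/mL; mean ± SEM.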

Mus musculus = experiment: Reduction in glucose excursion in C57BL/6J lean mouse at 3 mg/kg, po pretreated 30 mins before glucose challenge measured after 120 mins by oral glucose tolerance test relative to control; format: functional, organism-based; parameters: dose 3 mg/kg
Procedure, shortened: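 Fasted overnight: adult male C57BL/6 mice (20–25 g, 6–8 weeks old, n = 6/group), grouped by tail-vein glucometer reading. Oral gavage of test agent in distilled water at −30 min (1, 3 or 10 mg/kg), then 3 g/kg oral glucose (400 mg/mL) at 0 min.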

Dipeptidyl peptidase 8 [12] = molecular target: T1, Dipeptidyl peptidase 8; experiment: Inhibition of human DPP8 at 20 uM
Target sequence in this assay (Q6V1X1 whole entry, looked up): as the sequence (Q6V1X1 whole entry) above

Rattus norvegicus [13] = experiment: Inhibition of DPP4 in Wistar rat plasma at 10 mg/kg, po within 30 mins; format: functional; conditions: 0.5 h; procedure, shortened: as §4
Rattus norvegicus [14] = experiment: Inhibition of DPP4 in Wistar rat plasma at 10 mg/kg, po after 8 hrs; format: functional; procedure, shortened: as §4

Compound	IC50 (Dipeptidyl peptidase 8 [1])	IC50 (Dipeptidyl peptidase 2)	IC50 (Prolyl endopeptidase FAP)	other results
CC(C)(CC(=O)N[C@H]1C[C@@H]1c1ccc(Cl)c(Cl)c1)NCC(=O)N1CCC[C@H]1C#N	> 20 µM	> 20 µM	> 20 µM	–
CC(C)(CC(=O)N[C@H]1C[C@@H]1c1ccc(F)c(F)c1)NCC(=O)N1CCC[C@H]1C#N	> 20 µM	> 20 µM	> 20 µM	–
CC(C)(CC(=O)N[C@H]1C[C@@H]1c1ccccc1)NCC(=O)N1CCC[C@H]1C#N	> 20 µM	16 µM	> 20 µM	–
COc1ccc([C@H]2C[C@@H]2NC(=O)CC(C)(C)NCC(=O)N2CCC[C@H]2C#N)cc1OC	> 20 µM	> 20 µM	> 20 µM	–
CC(C)(CC(=O)N[C@H]1C[C@@H]1c1ccc(Cl)cc1)NCC(=O)N1CCC[C@H]1C#N	> 20 µM	> 20 µM	> 20 µM	–
CC(C)(CC(=O)N[C@@H]1C[C@H]1c1cccc(Cl)c1)NCC(=O)N1CCC[C@H]1C#N	> 20 µM	17 µM	> 20 µM	–
CC(C)(CC(=O)N[C@H]1C[C@@H]1c1ccc(C(F)(F)F)cc1)NCC(=O)N1CCC[C@H]1C#N	> 20 µM	> 20 µM	> 20 µM	–
CC(C)(CC(=O)N[C@H]1C[C@@H]1c1cccc(C(F)(F)F)c1)NCC(=O)N1CCC[C@H]1C#N	> 20 µM	> 20 µM	> 20 µM	–
CC(C)(CC(=O)N[C@H]1C[C@@H]1c1cccc(Cl)c1)NCC(=O)N1CCC[C@H]1C#N (stereo in doubt; 22)	> 20 µM	> 20 µM	> 20 µM	–
CC(C)(CC(=O)N[C@H]1C[C@@H]1c1ccc(F)cc1)NCC(=O)N1CCC[C@H]1C#N	> 20 µM	> 20 µM	> 20 µM	–
CC(C)(CC(=O)N[C@H]1C[C@@H]1c1cccc(Cl)c1)NCC(=O)N1CC(F)(F)C[C@H]1C#N	–	0.59 µM	–	clearance [6]: 189 mL/min/kg; Cmax [7]: 454 ng/mL; half-life [8]: 3.2 h; bioavailability [9]: 53%; inhibition at 10 µM (hERG (KCNH2)): 15%
CC(C)(CC(=O)N[C@H]1C[C@@H]1c1cc(F)cc(F)c1)NCC(=O)N1CCC[C@H]1C#N	> 20 µM	> 20 µM	> 20 µM	–
N[C@@H](CC(=O)N1CCn2c(nnc2C(F)(F)F)C1)Cc1cc(F)c(F)cc1F	–	–	–	Activity (Rattus norvegicus [11]): inactive; Activity (Mus musculus): Active
CC(C)(CC(=O)N[C@H]1C[C@@H]1c1cccc(Cl)c1)NCC(=O)N1CCC[C@H]1C#N (stereo in doubt; 18k)	> 20 µM	> 20 µM	> 20 µM	–
CC(C)(CC(=O)N[C@H]1C[C@@H]1c1cccc(F)c1)NCC(=O)N1CCC[C@H]1C#N	> 20 µM	> 20 µM	> 20 µM	–
CC(C)(CC(=O)N[C@H]1C[C@@H]1c1ccc(F)cc1F)NCC(=O)N1CCC[C@H]1C#N	> 20 µM	> 20 µM	> 20 µM	–
Cc1ncsc1[C@H]1C[C@@H]1NC(=O)CC(C)(C)NCC(=O)N1C[C@@H](F)C[C@H]1C#N	> 20 µM	> 20 µM	> 20 µM	inhibition (Dipeptidyl peptidase 8 [12]): 23%; inhibition in vivo at 10 mg/kg (Rattus norvegicus [13]): 60%; inhibition in vivo at 10 mg/kg (Rattus norvegicus [14]): 30%

Further lines, with some results ahead:

IC50 (Dipeptidyl peptidase 8 [1])	IC50 (Dipeptidyl peptidase 2)	IC50 (Prolyl endopeptidase FAP)	Compound	other results
–	> 20 µM	> 20 µM	CC(C)(CC(=O)N[C@H]1C[C@@H]1c1cccc(F)c1)NCC(=O)N1C[C@@H](F)C[C@H]1C#N	clearance [2]: 55 mL/min/kg; Cmax [3]: 175 ng/mL; half-life [4]: 1.2 h; bioavailability [5]: 29%
> 20 µM	> 20 µM	–	CCOc1cccc([C@H]2C[C@@H]2NC(=O)CC(C)(C)NCC(=O)N2C[C@@H](F)C[C@H]2C#N)c1	–
> 20 µM	> 20 µM	> 20 µM	COc1ccc([C@H]2C[C@@H]2NC(=O)CC(C)(C)NCC(=O)N2C[C@@H](F)C[C@H]2C#N)cc1	clearance [6]: 20 mL/min/kg; Cmax [7]: 347 ng/mL; half-life [8]: 5.3 h; bioavailability [9]: 28%
> 20 µM	> 20 µM	> 20 µM	CC(C)(CC(=O)N[C@H]1C[C@@H]1c1ccccc1)NCC(=O)N1C[C@@H](F)C[C@H]1C#N	–
> 20 µM	> 20 µM	> 20 µM	COc1cccc([C@H]2C[C@@H]2NC(=O)CC(C)(C)NCC(=O)N2C[C@@H](F)C[C@H]2C#N)c1	clearance [2]: 124 mL/min/kg; Cmax [3]: 898 ng/mL; half-life [4]: 6.8 h; F (Rattus norvegicus [10]): 194%
–	5.2 µM	> 20 µM	CC(C)(CC(=O)N[C@@H]1C[C@H]1c1cccc(Cl)c1)NCC(=O)N1C[C@@H](F)C[C@H]1C#N	–
> 20 µM	> 20 µM	> 20 µM	CC(C)(CC(=O)N[C@H]1C[C@@H]1c1cccc(OC(F)(F)F)c1)NCC(=O)N1CCC[C@H]1C#N	–
> 20 µM	> 20 µM	> 20 µM	CC(C)(CC(=O)N[C@H]1C[C@@H]1c1cccc(OC(F)(F)F)c1)NCC(=O)N1C[C@@H](F)C[C@H]1C#N	–
> 20 µM	> 20 µM	> 20 µM	CC(C)(CC(=O)N[C@H]1C[C@@H]1c1cccnc1)NCC(=O)N1C[C@@H](F)C[C@H]1C#N	inhibition (Dipeptidyl peptidase 8 [12]): 17%

From ChEMBL document CHEMBL1152812, “Novel trans-2-aryl-cyclopropylamine analogues as potent and selective dipeptidyl peptidase IV inhibitors” (Bioorg Med Chem, 2009)
